ChEMBL document CHEMBL3244249, “Studies on vitamin D (calciferol) and its analogues. 15. 24-Nor-1alpha,25-dihydroxyvitamin D3 and 24-nor-25-hydroxy-5,6-trans-vitamin D3” (1978)
One block for each molecule: values may come before it. Activity calls are given as the source filed them. The rule behind the calls is not given here.

Legend:
[1] = tested on: Gallus gallus; experiment: Induction of bone calcium mobilization in vitamin-D-deficient chicken assessed per 100 ml of serum at 163 nmol, ip using 45Ca2+ and 40Ca2+ after 5 to 36 hrs; assay type: functional, organism-based
Method in brief: (§1)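 Rachitic chicks given a single 163-nmol intraperitoneal dose and sampled between 5 and 36 h afterward. ICA and BCM were read by the Hibberd–Norman procedure: duodenal 45Ca2+/40Ca2+ load, then serum collected 30 min later. ICA was taken as serum radioactivity and BCM as serum calcium by atomic absorption.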

[2] = tested on: Gallus gallus; experiment: Induction of intestinal calcium absorption in vitamin-D-deficient chicken assessed per 0.2 ml of plasma at 163 nmol, ip using 45Ca2+ and 40Ca2+ after 5 to 36 hrs; assay type: functional, organism-based; method in brief: as §1
[3] = species on record: Gallus gallus; experiment: Displacement of [3H]-1-alpha,25-(OH)2-D3 from chicken intestinal cytosol chromatin receptor after 30 mins by scintillation counting relative to 1-alpha,25-(OH)2-D3
Method in brief: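 Reconstituted chick intestinal cytosol–chromatin receptor system. Nonradioactive competitor plus tritiated 1α,25-(OH)2-D3 (2 × 10^-8 M, constant saturating) with chromatin (375 μg DNA) in cytosol, incubated 30 min at 25 °C. Chromatin reisolated by centrifugation, washed three times (0.5% Triton X-100, 0.01 M Tris-HCl pH 8.5), and bound tritium counted by liquid scintillation. Expressed as RCI, with 1α,25-(OH)2-D3 set at 100.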

[4] = tested on: Gallus gallus; experiment: Induction of bone calcium mobilization in vitamin-D-deficient chicken assessed per 100 ml of serum at 0.62 nmol, ip using 45Ca2+ and 40Ca2+ after 14 hrs; assay type: functional
Method in brief: (§2)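 White Leghorn cockerels raised 4 weeks on a rachitogenic low-calcium diet without vitamin D, switched to a zero-calcium diet 3 days before assay. Analogue given intraperitoneally. Under light ether anesthesia, 5 μCi 45Ca2+ plus 4 mg 40Ca2+ carrier was put into the exposed duodenum. Birds were decapitated 30 min later and blood allowed to clot. Serum Ca2+ measured by atomic absorption on diluted serum, as mg/100 mL ± SEM.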

[5] = tested on: Gallus gallus; experiment: Induction of bone calcium mobilization in vitamin-D-deficient chicken assessed per 100 ml of serum at 3.1 nmol, ip using 45Ca2+ and 40Ca2+ after 14 hrs; assay type: functional; method in brief: as §2
[6] = tested on: Gallus gallus; experiment: Induction of bone calcium mobilization in vitamin-D-deficient chicken assessed per 100 ml of serum at 15.5 nmol, ip using 45Ca2+ and 40Ca2+ after 14 hrs; assay type: functional; method in brief: as §2
[7] = tested on: Gallus gallus; experiment: Induction of bone calcium mobilization in vitamin-D-deficient chicken assessed per 100 ml of serum at 62 nmol, ip using 45Ca2+ and 40Ca2+ after 14 hrs; assay type: functional; method in brief: as §2
[8] = tested on: Gallus gallus; experiment: Induction of bone calcium mobilization in vitamin-D-deficient chicken assessed per 100 ml of serum at 310 nmol, ip using 45Ca2+ and 40Ca2+ after 14 hrs; assay type: functional; method in brief: as §2
[9] = tested on: Gallus gallus; experiment: Induction of bone calcium mobilization in vitamin-D-deficient chicken assessed per 100 ml of serum at 62 nmol, ip using 45Ca2+ and 40Ca2+ after 18 hrs; assay type: functional; method in brief: as §2
[10] = tested on: Gallus gallus; experiment: Induction of bone calcium mobilization in vitamin-D-deficient chicken assessed per 100 ml of serum at 62 nmol, ip using 45Ca2+ and 40Ca2+ after 24 hrs; assay type: functional; method in brief: as §2
[11] = tested on: Gallus gallus; experiment: Induction of bone calcium mobilization in vitamin-D-deficient chicken assessed per 100 ml of serum at 62 nmol, ip using 45Ca2+ and 40Ca2+ after 36 hrs; assay type: functional; method in brief: as §2
[12] = tested on: Gallus gallus; experiment: Induction of intestinal calcium absorption in vitamin-D-deficient chicken assessed per 0.2 ml of plasma at 0.62 nmol, ip using 45Ca2+ and 40Ca2+ after 14 hrs; assay type: functional
Method in brief: (§3)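 Rachitic White Leghorn cockerels (4 weeks on a rachitogenic low-calcium diet without vitamin D, zero-calcium diet for the final 3 days) dosed intraperitoneally. Under light ether anesthesia, 5 μCi 45Ca2+ plus 4 mg 40Ca2+ carrier was placed in the duodenum. Birds were decapitated after 30 min. 45Ca radioactivity counted per 0.2 mL serum aliquot (cpm ± SEM). The enhancement ratio is relative to vitamin D-deficient controls.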

[13] = tested on: Gallus gallus; experiment: Induction of intestinal calcium absorption in vitamin-D-deficient chicken assessed per 0.2 ml of plasma at 3.1 nmol, ip using 45Ca2+ and 40Ca2+ after 14 hrs; assay type: functional; method in brief: as §3
[14] = tested on: Gallus gallus; experiment: Induction of intestinal calcium absorption in vitamin-D-deficient chicken assessed per 0.2 ml of plasma at 15.5 nmol, ip using 45Ca2+ and 40Ca2+ after 14 hrs; assay type: functional; method in brief: as §3
[15] = tested on: Gallus gallus; experiment: Induction of intestinal calcium absorption in vitamin-D-deficient chicken assessed per 0.2 ml of plasma at 62 nmol, ip using 45Ca2+ and 40Ca2+ after 14 hrs; assay type: functional; method in brief: as §3
[16] = tested on: Gallus gallus; experiment: Induction of intestinal calcium absorption in vitamin-D-deficient chicken assessed per 0.2 ml of plasma at 310 nmol, ip using 45Ca2+ and 40Ca2+ after 14 hrs; assay type: functional; method in brief: as §3
[17] = tested on: Gallus gallus; experiment: Induction of intestinal calcium absorption in vitamin-D-deficient chicken assessed per 0.2 ml of plasma at 62 nmol, ip using 45Ca2+ and 40Ca2+ after 18 hrs; assay type: functional; method in brief: as §3
[18] = tested on: Gallus gallus; experiment: Induction of intestinal calcium absorption in vitamin-D-deficient chicken assessed per 0.2 ml of plasma at 62 nmol, ip using 45Ca2+ and 40Ca2+ after 24 hrs; assay type: functional; method in brief: as §3
[19] = tested on: Gallus gallus; experiment: Induction of intestinal calcium absorption in vitamin-D-deficient chicken assessed per 0.2 ml of plasma at 62 nmol, ip using 45Ca2+ and 40Ca2+ after 36 hrs; assay type: functional; method in brief: as §3
[20] = tested on: Gallus gallus; experiment: Induction of intestinal calcium absorption in vitamin-D-deficient chicken assessed per 0.2 ml of plasma at 0.62 nmol, ip using 45Ca2+ and 40Ca2+ after 14 hrs relative to control; assay type: functional; method in brief: as §3
[21] = tested on: Gallus gallus; experiment: Induction of intestinal calcium absorption in vitamin-D-deficient chicken assessed per 0.2 ml of plasma at 3.1 nmol, ip using 45Ca2+ and 40Ca2+ after 14 hrs relative to control; assay type: functional; method in brief: as §3
[22] = tested on: Gallus gallus; experiment: Induction of intestinal calcium absorption in vitamin-D-deficient chicken assessed per 0.2 ml of plasma at 15.5 nmol, ip using 45Ca2+ and 40Ca2+ after 14 hrs relative to control; assay type: functional; method in brief: as §3
[23] = tested on: Gallus gallus; experiment: Induction of intestinal calcium absorption in vitamin-D-deficient chicken assessed per 0.2 ml of plasma at 62 nmol, ip using 45Ca2+ and 40Ca2+ after 14 hrs relative to control; assay type: functional; method in brief: as §3
[24] = tested on: Gallus gallus; experiment: Induction of intestinal calcium absorption in vitamin-D-deficient chicken assessed per 0.2 ml of plasma at 310 nmol, ip using 45Ca2+ and 40Ca2+ after 14 hrs relative to control; assay type: functional; method in brief: as §3
[25] = tested on: Gallus gallus; experiment: Induction of intestinal calcium absorption in vitamin-D-deficient chicken assessed per 0.2 ml of plasma at 62 nmol, ip using 45Ca2+ and 40Ca2+ after 18 hrs relative to control; assay type: functional; method in brief: as §3
[26] = tested on: Gallus gallus; experiment: Induction of intestinal calcium absorption in vitamin-D-deficient chicken assessed per 0.2 ml of plasma at 62 nmol, ip using 45Ca2+ and 40Ca2+ after 24 hrs relative to control; assay type: functional; method in brief: as §3
[27] = tested on: Gallus gallus; experiment: Induction of intestinal calcium absorption in vitamin-D-deficient chicken assessed per 0.2 ml of plasma at 62 nmol, ip using 45Ca2+ and 40Ca2+ after 36 hrs relative to control; assay type: functional; method in brief: as §3
[28] = tested on: Gallus gallus; experiment: Induction of bone calcium mobilization in vitamin-D-deficient chicken assessed per 100 ml of serum at 3.3 nmol, ip using 45Ca2+ and 40Ca2+ after 24 hrs; assay type: functional; method in brief: as §2
[29] = tested on: Gallus gallus; experiment: Induction of intestinal calcium absorption in vitamin-D-deficient chicken assessed per 0.2 ml of plasma at 3.3 nmol, ip using 45Ca2+ and 40Ca2+ after 24 hrs; assay type: functional; method in brief: as §3
[30] = tested on: Gallus gallus; experiment: Induction of intestinal calcium absorption in vitamin-D-deficient chicken assessed per 0.2 ml of plasma at 3.3 nmol, ip using 45Ca2+ and 40Ca2+ after 24 hrs relative to control; assay type: functional; method in brief: as §3
[31] = tested on: Gallus gallus; experiment: Induction of bone calcium mobilization in vitamin-D-deficient chicken assessed per 100 ml of serum at 3 nmol, ip using 45Ca2+ and 40Ca2+ after 12 hrs; assay type: functional; method in brief: as §2
[32] = tested on: Gallus gallus; experiment: Induction of bone calcium mobilization in vitamin-D-deficient chicken assessed per 100 ml of serum at 0.60 nmol, ip using 45Ca2+ and 40Ca2+ after 12 hrs; assay type: functional; method in brief: as §2
[33] = tested on: Gallus gallus; experiment: Induction of intestinal calcium absorption in vitamin-D-deficient chicken assessed per 0.2 ml of plasma at 0.60 nmol, ip using 45Ca2+ and 40Ca2+ after 12 hrs; assay type: functional; method in brief: as §3
[34] = tested on: Gallus gallus; experiment: Induction of intestinal calcium absorption in vitamin-D-deficient chicken assessed per 0.2 ml of plasma at 3 nmol, ip using 45Ca2+ and 40Ca2+ after 12 hrs; assay type: functional; method in brief: as §3
[35] = tested on: Gallus gallus; experiment: Induction of intestinal calcium absorption in vitamin-D-deficient chicken assessed per 0.2 ml of plasma at 0.60 nmol, ip using 45Ca2+ and 40Ca2+ after 12 hrs relative to control; assay type: functional; method in brief: as §3
[36] = tested on: Gallus gallus; experiment: Induction of intestinal calcium absorption in vitamin-D-deficient chicken assessed per 0.2 ml of plasma at 3 nmol, ip using 45Ca2+ and 40Ca2+ after 12 hrs relative to control; assay type: functional; method in brief: as §3

RCI [3]: 0.58%
Structure (SMILES): C=C1CC[C@H](O)C/C1=C\C=C1/CCC[C@]2(C)[C@@H]([C@H](C)CCCC(C)(C)O)CC[C@@H]12
Activity [1]: Active
Activity [2]: Active

RCI [3]: 0.066%
Structure (SMILES): C=C1CC[C@H](O)C/C1=C\C=C1/CCC[C@]2(C)[C@@H]([C@H](C)CCCCC(C)(C)O)CC[C@@H]12

RCI [3]: 0.1%
Structure (SMILES): C=C1CC[C@H](O)C/C1=C\C=C1/CCC[C@]2(C)[C@@H]([C@H](C)CCC(C)(C)O)CC[C@@H]12
Activity [1]: inactive
Activity [2]: inactive

The remaining lines, values behind:

Structure (SMILES): C=C1/C(=C\C=C2/CCC[C@]3(C)[C@@H]([C@H](C)CCC(C)(C)O)CC[C@@H]23)C[C@@H](O)C[C@@H]1O
Activity [4]: 4.8 mg
Activity [5]: 4.4 mg
Activity [6]: 5.1 mg
Activity [7]: 5 mg
Activity [8]: 6.5 mg
Activity [9]: 5.6 mg
Activity [10]: 5.4 mg
Activity [11]: 4.3 mg
Activity [12]: 420 cpm
Activity [13]: 560 cpm
Activity [14]: 680 cpm
Activity [15]: 930 cpm
Activity [16]: 1530 cpm
Activity [17]: 1470 cpm
Activity [18]: 770 cpm
Activity [19]: 590 cpm
Ratio [20]: 0.8
Ratio [21]: 1.1
Ratio [22]: 1.3
Ratio [23]: 1.8
Ratio [24]: 2.9
Ratio [25]: 2.8
Ratio [26]: 1.5
Ratio [27]: 1.1
RCI [3]: 46%

Structure (SMILES): C=C1CC[C@H](O)C/C1=C/C=C1\CCC[C@]2(C)[C@@H]([C@H](C)CCCC(C)C)CC[C@@H]12 [CHOLECALCIFEROL]
Activity [28]: 6.3 mg
Activity [29]: 2430 cpm
Ratio [30]: 4.6

Structure (SMILES): C=C1CC[C@H](O)C/C1=C/C=C1\CCC[C@]2(C)[C@@H]([C@H](C)CCCC(C)(C)O)CC[C@@H]12
Activity [1]: Active
Activity [2]: Active

Structure (SMILES): C=C1/C(=C\C=C2/CCC[C@]3(C)[C@@H]([C@H](C)CCCC(C)(C)O)CC[C@@H]23)C[C@@H](O)C[C@@H]1O [CALCITRIOL]
Activity [31]: 6.1 mg
Activity [32]: 6.6 mg
Activity [33]: 1630 cpm
Activity [34]: 1320 cpm
Ratio [35]: 3.1
Ratio [36]: 2.5
Activity [1]: Active
Activity [2]: Active
